Hits are enriched below; roughly 4% of the tested compounds scored in any of these assays.
Granule exo inh: lytic granule exocytosis inhibition; TALL-104 LAMP-1 surface exposure, flow cytometry; cells stimulated with thapsigargin and PMA; inhibition, % at 10 µM; 0.66% of 360,000 active; AID 651702;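 active = inhibition above about 55%, limit read from the data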
XBP1 UPR activ: adaptive UPR (XBP1) activation. CHO-XBP1 luciferase reporter, IRE1-XBP1 UPR activation, luminescence; percent of tunicamycin response, DMSO as zero. activation, % at 20 µM. 0.33% of 330,000 active. AID 463104;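 active = versus positive control, 20 µM dose yields 30% or more activation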
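Material – CHO cell line with stable XBP1 luciferase reporter · Buffer or medium – F12 plus 10% FBS · Compound – single point, 20 µM final compound, 1% DMSO · Schedule – 16-18 h cell attachment at 37 °C, then 6 h compound exposure · Signal – Steady-Glo luminescence read · Benchmarks – high control tunicamycin 10 µg/mL final, low control DMSO vehicle only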
CHOP UPR activ: apoptotic UPR (CHOP) activation | CHO-CHOP luciferase reporter, luminescence; percent of tunicamycin response over DMSO baseline | 0.34% of 330,000 active | activation, % at 10 µM;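 active = at 10 µM dose, activation of 40% or more, normalized to positive control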
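System: CHO-CHOP luciferase reporter cell line | Buffer or medium: F12 medium containing 10% fetal bovine serum | Doses: One dose, 10 µM in 0.5% DMSO | Times: 6 h compound exposure at 37 °C after overnight seeding | Signal: Luciferase luminescence | Read-out: % activation vs tunicamycin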
ABHD5 PLIN5 PPI: inhibitors of human ABHD5-perilipin-5 interaction; Q00G26+Q8WTS1; Split G. princeps luciferase complementation, luminescence, 4 h; inhibition, % at 4 µM; 0.78% of 360,000 active;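 active = inhibition above the mean inhibition across every tested compound plus 3 SD, cut at about 22% in these data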
Mdm2 MdmX PPI: disrupts the human Mdm2-MdmX interaction; O15151+Q00987; SaOS-2 split-luciferase Mdm2/MdmX complementation, luminescence; 3% of 330,000 active; inhibition, % at 8 µM; AID 485346;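 active = inhibition of at least 50% at 8 µM in the primary screen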
CHOP UPR conf: apoptotic UPR (CHOP) activation, confirmed; CHO-CHOP cells, CHOP-luciferase reporter luminescence; percent of tunicamycin response, DMSO as zero; activation, % at 10 µM; 64% of 1,000 active; AID 463112; shares compounds with CHOP UPR activ; in the data active = activation above about 33%
Hits are given with their value; n = inactive; x = not tested or not shown.

SMILES	Granule exo inh	XBP1 UPR activ	CHOP UPR activ	ABHD5 PLIN5 PPI	Mdm2 MdmX PPI	CHOP UPR conf
O=[N+]([O-])c1cccnc1Oc1ccc(F)cc1	n	n	n	n	n	x
COc1ccc(CN=C2NN=C(c3ccc(Cl)cc3)CS2)cc1	n	n	n	n	n	x
COC(=O)C1CCN(S(=O)(=O)CCNC(=O)c2ccc3c(c2)OCO3)CC1	n	n	n	n	n	x
Cc1cc(N2CCC(C)CC2)nc(-n2nc(C)cc2C)n1	n	n	87	n	n	n
CSc1ccccc1NC(=O)CN(C)C(=O)COc1cccc2cccnc12	n	n	48	n	n	n
Cc1occc1C(=O)N/N=C/c1c[nH]c2ccccc12	n	n	n	n	n	x
C=CCn1c(C)nnc1SCC(=O)N1c2ccccc2NC(=O)C1(C)C	n	x	x	n	x	x
CCOC(=O)C1=C(C)OC(N)=C(C#N)C1c1cc2ccccc2nc1N1CCCCC1 (centres undefined)	x	n	n	x	n	x
Cc1ccccc1S(=O)(=O)NC1OC(=O)C(Cl)=C1Cl (centres undefined)	n	n	47	n	n	40
COc1ccc(C(=O)Sc2ccc(Cl)cc2)cc1OC	n	n	87	n	n	58
COc1ccc(-c2ccc(-c3nc4c(c(=O)[nH]c(=O)n4Cc4ccccc4)n3C)o2)c([N+](=O)[O-])c1	n	n	59	n	n	41
O=C(Oc1c(CN2CCOCC2)cc(Cl)c2cccnc12)c1ccccc1F	n	n	79	n	n	70
COc1ccc(/C=C/C(=O)NC(C)C)cc1Br	n	n	n	n	n	x
Nc1cc(Cl)nc(N/N=C/c2c(O)ccc3ccccc23)n1	n	n	n	n	n	x
O=C(Nc1ccc2oc(-c3ccncc3)nc2c1)c1cccs1	n	n	n	n	n	x
CCOC(CCn1c(SCc2ccc([N+](=O)[O-])cc2)nc2ccccc2c1=O)OCC	n	n	n	n	n	x
Cc1cc(C)nc(Sc2ncnc(N)c2[N+](=O)[O-])n1	n	n	95	n	n	n
Cc1ccc(-c2n[nH]c(=S)n2-c2ccccc2)cc1	n	n	n	n	n	x
COc1nc(N)nc(NC(=O)c2cccs2)c1N=O	105	n	70	n	n	62
Cc1cc(SC(C)C(=O)Nc2ncc(Cl)cc2Cl)nc2ccccc12 (centres undefined)	n	x	x	n	x	x
NC(=O)c1cccc(NC(=O)CCCCC(=O)Nc2cccc(C(N)=O)c2)c1	n	n	41	n	n	n
COc1ccc(NC(=O)C(CCCCNC(=O)OC(C)(C)C)NC(=O)OCc2ccccc2)cc1 (centres undefined)	n	n	n	n	n	x
Cc1ccc(S(=O)(=O)N(C(=O)c2ccncc2)c2ccc(OC(=O)c3ccncc3)c3ccccc23)c(C)c1	100	n	59	33	n	113
Oc1ccc(CN2CCN(Cc3ccccc3)CC2)c2cccnc12	n	n	71	n	n	94
Cc1ccn(CCSCC(=O)O)n1	n	n	n	n	n	x
SMILES	Granule exo inh	XBP1 UPR activ	CHOP UPR activ	ABHD5 PLIN5 PPI	Mdm2 MdmX PPI	CHOP UPR conf
CCn1c(CSc2nc3ccccc3s2)nnc1SCC(=O)c1ccc(O)c(O)c1	n	n	47	n	n	n
O=C(Nc1nc2ccccc2s1)c1ccc([N+](=O)[O-])o1	n	n	73	n	n	n
COc1ccc(C(=O)CCS(=O)(=O)c2ccc(F)cc2)cc1OC	n	n	44	n	n	n
O=C(CSc1ccccn1)N1CCN(c2ccc(Cl)cc2)CC1	n	n	n	n	n	x
N=c1n(CC(=O)c2cccs2)c2ccccc2n1Cc1ccccc1	n	n	n	n	n	x
COC(=O)C1=C(C)N(c2ccc(Cl)cc2)/C(=C/c2ccc(O)cc2)C1=O	n	n	n	n	n	x
CCOC(=O)c1ccc(NC2=CC(=O)C(=O)c3ccccc32)cc1	n	n	65	n	n	n
CC(=O)Nc1cccc(NC(=O)c2ccc([N+](=O)[O-])cc2Cl)c1	n	n	n	n	n	x
CC(C)Cc1nnc(NC(=O)CCC(=O)N2CCN(C3CCCC3)CC2)s1	n	n	n	n	n	x
COc1ccc(C2C(C(=O)c3ccccc3)=C(C)Nc3nc4ccccc4n32)cc1OC (centres undefined)	n	n	n	n	n	x
CN(C(=O)c1cccc(NC(=O)Cc2ccc(NC(=O)C3CCCN(C(=O)C4CCC4)C3)cc2)c1)C1CC1 (centres undefined)	n	x	x	n	x	x

Screening data from PubChem.
